Source: publication PMC7873610 (European Journal of Medicinal Chemistry, 2021)
Where two headings read alike, the source gives them in different places.

Experiments:
[1] = tested on: HeLa; conditions: read-out: IC50 in HeLa cells, previously published value; cited from earlier work
[2] = tested on: chymotrypsin-like subunit; conditions: cited from earlier work
[3] = target: β5 catalytic subunit (chymotrypsin-like activity) (Homo sapiens, UniProt P20618+P28074); assay: Proteasome-Glo cell-based chymotrypsin-like; conditions: CT-L; for fold increase in inhibitory activity than compounds with unsubstituted phenyl: vs 30, 29 and BSc2189
[4] = tested on: RPMI8226; assay: MTS cytotoxicity assay, RPMI8226; type: cell-based; conditions: Homo sapiens, RPMI-8226, 72 h, read-out: Cytotoxicity IC50 ± SEM, RPMI8226
Procedure, shortened: (§1)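 RPMI8226, THP-1 and Ramos cells were grown in RPMI 1640 with 10% FBS at 37 °C and 5% CO2. Cells were seeded in 100 μL at 1∗104/well (RPMI8226) or 5∗104/well (THP-1, Ramos) and exposed to test compound for 72 h. MTS was then added for 3 h at 37 °C, and OD was read at 490 nm. Triplicate experiments, triplicate wells each; IC50 from curve fitting.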

[5] = tested on: THP-1; assay: MTS cytotoxicity assay, THP-1; type: cell-based; conditions: Homo sapiens, THP-1, 72 h, read-out: Cytotoxicity IC50 ± SEM, THP-1
Procedure, shortened: as §1

[6] = tested on: Ramos (RA 1); assay: MTS cytotoxicity assay, Ramos; type: cell-based; conditions: Homo sapiens, 72 h, read-out: Cytotoxicity IC50 ± SEM, Ramos (RA 1)
Procedure, shortened: as §1

[7] = tested on: SW480; assay: MTS cytotoxicity assay, SW480; type: cell-based; conditions: Homo sapiens, SW480, 72 h, read-out: Cytotoxicity IC50 ± SEM, SW480
Procedure, shortened: (§2)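 HeLa, MGC-803 and SW480 cells were maintained in DMEM with 10% FBS at 37 °C and 5% CO2. Each line was plated at 5∗10^3 cells/well in 100 μL and treated with test compound for 72 h. MTS solution was added and incubated 3 more h at 37 °C, then absorbance was measured at 490 nm. Assays were run in triplicate with triplicate wells; IC50 was obtained by curve fitting.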

[8] = tested on: HeLa; assay: MTS cytotoxicity assay, HeLa; type: cell-based; conditions: Homo sapiens, 72 h, read-out: Cytotoxicity IC50 ± SEM, Hela, MTS, 72 h
Procedure, shortened: as §2

[9] = tested on: MGC-803; assay: MTS cytotoxicity assay, MGC-803; type: cell-based; conditions: Homo sapiens, MGC-803, 72 h, read-out: Cytotoxicity IC50 ± SEM, MGC-803
Procedure, shortened: as §2

## CC(C)C[C@H](NC(=O)OCc1ccccc1)C(=O)N[C@@H](CC(C)C)C(=O)N[C@@H](CC(C)C)C(=O)C(=O)Nc1ccccc1 [BSc2189]
[1]
  IC50: 254 nM

## Cc1ccc(NC(=O)C(=O)C(CC(C)C)NC(=O)C(CC(C)C)NC(=O)C(CC(C)C)NC(=O)OCc2ccccc2)c(C)c1 (stereo not drawn) [BSc4999]
[2]
  fold more potent than BSc2189: about 2 fold

## CC(C)C[C@H](NC(=O)[C@H](Cc1ccccc1)NC(=O)[C@H](CC1CCCCC1)NC(=O)OCc1ccccc1)C(=O)C(=O)Nc1ccccc1 [Compound 31, ((2S)-3-cyclohexyl-1-(((2S)-1-((5-methyl-1,2-dioxo-1-(phenylamino)hexan-3-yl)amino)-1-oxo-3-phenylpropan-2-yl)amino)-1-oxopropan-2-yl)carbamic acid benzyl ester]
[3]; vs 28 with Ala at P3
  fold increase in potency relative to analog 28: 3 fold
[3]; vs 30 with Leu at P3
  fold reduced activity compared with 30: ~3 fold

## CC(=O)c1cccc(NC(=O)C(=O)[C@H](CC(C)C)NC(=O)[C@H](Cc2ccccc2)NC(=O)[C@H](CC(C)C)NC(=O)OCc2ccccc2)c1 [Compound 34, ((S)-1-(((S)-1-(((S)-1-((3-acetylphenyl)amino)-5-methyl-1,2-dioxohexan-3-yl)amino)-1-oxo-3-phenylpropan-2-yl)amino)-4-methyl-1-oxopentan-2-yl)carbamic acid benzyl ester]
[3]
  fold increase in inhibitory activity than compounds with unsubstituted phenyl: 1.5–4 fold

## CC(=O)c1cccc(NC(=O)C(=O)[C@H](CC(C)C)NC(=O)[C@H](Cc2c[nH]c3ccccc23)NC(=O)[C@H](CC(C)C)NC(=O)OCc2ccccc2)c1 [Compound 35, ((S)-1-(((S)-1-(((S)-1-((3-acetylphenyl)amino)-5-methyl-1,2-dioxohexan-3-yl)amino)-3-(1H-indol-3-yl)-1-oxopropan-2-yl)amino)-4-methyl-1-oxopentan-2-yl)carbamic acid benzyl ester]
[3]
  fold increase in inhibitory activity than compounds with unsubstituted phenyl: 1.5–4 fold

## CC(C)C[C@H](NC(=O)OCc1ccccc1)C(=O)N[C@@H](Cc1c[nH]c2ccccc12)C(=O)N[C@@H](CC(C)C)C(=O)C(=O)Nc1cccc(S(C)(=O)=O)c1 [Compound 36, ((S)-1-(((S)-3-(1H-indol-3-yl)-1-(((S)-5-methyl-1-((3-(methylsulfonyl)phenyl)amino)-1,2-dioxohexan-3-yl)amino)-1-oxopropan-2-yl)amino)-4-methyl-1-oxopentan-2-yl)carbamic acid benzyl ester]
[3]
  fold increase in inhibitory activity than compounds with unsubstituted phenyl: 1.5–4 fold

## CC(C)C[C@H](NC(=O)OCc1ccccc1)C(=O)N[C@@H](Cc1c[nH]c2ccccc12)C(=O)N[C@@H](CC(C)C)C(=O)C(=O)Nc1cccc2ccccc12 [Compound 37, ((S)-1-(((S)-3-(1H-indol-3-yl)-1-(((S)-5-methyl-1-(naphthalen-1-ylamino)-1,2-dioxohexan-3-yl)amino)-1-oxopropan-2-yl)amino)-4-methyl-1-oxopentan-2-yl) carbamic acid benzyl ester]
[3]; 1-naphthyl vs unsubstituted phenyl head group
  fold decrease in inhibitory potency over 29: 2 fold

## CC(=O)c1cccc(NC(=O)C(=O)[C@H](CC(C)C)NC(=O)[C@H](CC(C)C)NC(=O)[C@H](CC(C)C)NC(=O)OCc2ccccc2)c1 [Compound 38, ((S)-1-(((S)-1-(((S)-1-((3-acetylphenyl)amino)-5-methyl-1,2-dioxohexan-3-yl)amino)-4-methyl-1-oxopentan-2-yl)amino)-4-methyl-1-oxopentan-2-yl) carbamic acid benzyl ester]
[3]
  fold increase in inhibitory activity than compounds with unsubstituted phenyl: 1.5–4 fold

## CC(C)C[C@H](NC(=O)OCc1ccccc1)C(=O)N[C@@H](CC(C)C)C(=O)N[C@@H](CC(C)C)C(=O)C(=O)Nc1ccccc1-c1ccccc1 [Compound 41, ((S)-1-(((S)-1-(((S)-1-([1,1′-biphenyl]-2-ylamino)-5-methyl-1,2-dioxohexan-3-yl)amino)-4-methyl-1-oxopentan-2-yl)amino)-4-methyl-1-oxopentan-2-yl)carbamic acid benzyl ester]
[3]; phenyl in ortho position of head group phenyl
  fold reduced inhibitory activity: up to 150 fold

## CC(=O)c1ccc(-c2ccc(C(=O)N[C@@H](CC(C)C)C(=O)N[C@@H](CC(C)C)C(=O)N[C@@H](CC(C)C)C(=O)C(=O)Nc3cccc(C(C)=O)c3)o2)cc1 [Compound 46, 5-(4-acetylphenyl)-N-((S)-1-(((S)-1-(((S)-1-((3-acetylphenyl)amino)-5-methyl-1,2-dioxohexan-3-yl)amino)-4-methyl-1-oxopentan-2-yl)amino)-4-methyl-1-oxopentan-2-yl)furan-2-carboxamide]
[4]
  IC50: 38.1 ± 1.19 nM
[5]
  IC50: 94.4 ± 1.45 nM
[6]
  IC50: 26.13 ± 0.18 nM
[7]
  IC50: 79.3 ± 1.87 nM
[8]
  IC50: 260 ± 4.34 nM
[9]
  IC50: 79 ± 12.6 nM

## COc1cccc(NC(=O)C(=O)[C@H](CC(C)C)NC(=O)[C@H](CC(C)C)NC(=O)[C@H](CC(C)C)NC(=O)c2ccc(-c3ccc(C(C)=O)cc3)o2)c1 [Compound 47, N-((S)-1-(((S)-1-(((S)-1-((3-methoxyphenyl)amino)-5-methyl-1,2-dioxohexan-3-yl)amino)-4-methyl-1-oxopentan-2-yl)amino)-4-methyl-1-oxopentan-2-yl)5-(4-acetylphenyl)-furan-2-carboxamide]
[4]
  IC50: 43.4 ± 1.04 nM
[5]
  IC50: 97.9 ± 2.79 nM
[6]
  IC50: 38.3 ± 3.04 nM
[7]
  IC50: 74.5 ± 3.13 nM
[8]
  IC50: 239 ± 3.28 nM
[9]
  IC50: 85.4 ± 6.73 nM

## COc1ccc(C[C@H](NC(=O)[C@H](C)NC(=O)CN2CCOCC2)C(=O)N[C@@H](Cc2ccccc2)C(=O)[C@@]2(C)CO2)cc1 [ONX-0914, reference compound]
[5]
  IC50: 202 nM
[8]
  IC50: 590 nM
